Experimental data from ChEMBL document CHEMBL1122683, “Histamine H2 receptor antagonists. 1. Synthesis of N-cyano and N-carbamoyl amidine derivatives and their biological activities” (1984).

What was measured:
Canis familiaris = experiment: Reduction in acid response to histamine(160 ug/kg/h i.v.) in anesthetized dogs with acute gastric fistula.; type: functional; conditions: Canis lupus familiaris, Stomach, iv
Procedure, shortened: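 Mongrel dogs of 8–10 kg, fasted 24 h and anesthetized with pentobarbital 30 mg/kg i.v. Pylorus and esophagus ligated, with a stainless steel cannula in the stomach. Histamine infused at 160 μg/(kg h), drugs given i.v., gastric juice collected every 15 min. Inhibition taken from predrug minus minimum acid output (within 45 min). ED50 from a semilog dose-response plot.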

Cavia porcellus = species on record: Cavia porcellus; experiment: Dose representing 50% inhibition of positive chronotropic response to histamine in guinea pig atrium (5 x 10e -6M); type: functional; conditions: Cardiac atrium, read-out: ED50 (the source's name)
Procedure, shortened: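 Isolated right atria from guinea pig, three to four preparations per compound. Test agent added 10 min ahead of histamine (5 × 10⁻⁶ M). Read-out is inhibition of the histamine-induced rise in atrial rate. Percent inhibition plotted against log concentration, and the 50%-inhibiting dose read from that curve; means ± SE.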

Structure (SMILES)	ED50 (Canis familiaris)	EC50 (Cavia porcellus)
Cl.Cl.N=C(N)Nc1nc(CSCCC(=N)NC(N)=O)cs1	0.0064 mg/kg	0.074 µM
N=C(N)Nc1nc(CSCCC(=N)NC(N)=O)no1	–	26 µM
C/N=C(/N)Nc1nc(CSCCC(=N)NC(N)=O)cs1.Cl.Cl	0.046 mg/kg	0.32 µM
Cc1[nH]cnc1CSCCC(=N)NC(N)=O.Cl.Cl	0.22 mg/kg	0.9 µM
Cl.Cl.N=C(CCSCc1c[nH]cn1)NC(N)=O	1.3 mg/kg	5.3 µM
NC(=O)CCSCc1csc(N=C(N)N)n1	–	1 µM
N#CNC(=N)CCCOc1cccc(CN2CCCC2)c1	3.5 mg/kg	13 µM
CN/C(=N\CCSCc1nc[nH]c1C)NC#N [CIMETIDINE]	0.33 mg/kg	2.7 µM
N#CNC(=N)CCSCc1nc[nH]n1	–	> 100 µM
N#CNC(=N)CCCOc1cccc(CN2CCCCC2)c1	2.3 mg/kg	4.7 µM
Cl.Cl.N=C(CCSCc1ccccn1)NC(N)=O	2.5 mg/kg	12 µM
C/N=C(/NC)Nc1nc(CSCCC(=N)NC#N)cs1	–	> 100 µM
CN(C)Cc1cccc(OCCCC(=N)NC#N)c1	9 mg/kg	20 µM
N#CNC(=N)CCSCc1ccc(CN2CCOCC2)o1	–	> 100 µM
N#C/N=C(\N)CCSCc1csc(N)n1	–	> 100 µM
CC(=N)Nc1nc(CSCCC(=N)NC(N)=O)cs1	–	2.5 µM
C/N=C(/CCSCc1[nH]cnc1C)NC#N	–	> 100 µM

Structure (SMILES)	ED50 (Canis familiaris)	EC50 (Cavia porcellus)
CCc1[nH]cnc1CSCCC(=N)NC(N)=O.Cl.Cl	0.33 mg/kg	2 µM
C/N=C(/CCSCc1ccc(CN(C)C)o1)NC#N	> 10 mg/kg	170 µM
N#CNC(=N)CCSCc1ccccn1	–	> 100 µM
C#CC/N=C(/CCSCc1nc[nH]c1C)NC#N	–	> 100 µM
CN(C)Cc1ccc(CSCCC(=N)NC#N)o1	0.28 mg/kg	2.1 µM
CC(=N)Nc1nc(CSCCC(=N)NC#N)cs1	–	9.1 µM
C/N=C(/CCSCc1csc(N=C(N)N)n1)NC#N	0.39 mg/kg	0.98 µM
N#CNC(=N)CCSCc1ccc(CN2CCCCC2)o1	–	35 µM
C/N=C(/N)Nc1nc(CSCCC(=N)NC#N)cs1	–	1.2 µM
Cl.Cl.N=C(CCSCc1nc[nH]n1)NC(N)=O	6.9 mg/kg	41 µM
N#CNC(=N)CCSCc1csc(NC(=N)N)n1	0.018 mg/kg	0.18 µM
CN(C)Cc1ccc(CSCCC(=N)NC#N)s1	4.4 mg/kg	13 µM
CN(C)Nc1nc(CSCCC(=N)NC#N)cs1	–	> 100 µM
N=C(CCSCc1[nH]cnc1C(F)(F)F)NC(N)=O	–	> 100 µM
N#CNC(=N)CCSCc1noc(NC(=N)N)n1	–	> 100 µM
Cc1[nH]cnc1CSCCC(=N)NC#N	–	> 100 µM
N#CNC(=N)CCCCc1csc(NC(=N)N)n1	0.022 mg/kg	0.12 µM
